Assays:
[1] = Growth inhibition of Escherichia coli BW25113 expressing AcrB at 512 ug/ml after 18 hrs by broth microdilution assay; conditions: dose 512 µg/ml
Procedure, shortened: (§1)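 MIC determined by 96-well broth microdilution in E. coli BW25113 expressing AcrB ((+)AcrB) and an isogenic acrB-deleted strain ((-)AcrB). Used to set the compound concentrations for synergy testing that produce no direct antibacterial effect.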

[2] = Growth inhibition of Escherichia coli harboring AcrB deletion mutant at 64 ug/ml after 18 hrs by broth microdilution assay; conditions: dose 64 µg/ml; procedure, shortened: as §1

SMILES | growth inhibition (GI) [1] | growth inhibition (GI) [2]
Oc1ccc(CCCCc2c3ccccc3cc3ccccc23)cc1O | Non-Toxic | Non-Toxic
Oc1ccc(CCCCc2ccccn2)cc1O | Non-Toxic | Non-Toxic
Cc1ccc(CCCCc2ccc(O)c(O)c2)cc1 | Non-Toxic | Non-Toxic
CC(C)CCn1cc(CCCCc2ccc(O)c(O)c2)c2ccccc21 | Non-Toxic | Non-Toxic
Oc1ccc2cc(CCCCc3ccc(O)c(O)c3)ccc2c1 | Non-Toxic | Non-Toxic
Oc1ccc(CCCCc2ccc(O)c(O)c2)cc1 | Non-Toxic | Non-Toxic
Oc1ccc(CCCCc2ccc(-c3ccccc3)cc2)cc1O | Non-Toxic | Non-Toxic
Oc1ccc(CCCCc2ccc(F)cc2)cc1O | Non-Toxic | Non-Toxic
Oc1ccc(CCCCc2ccco2)cc1O | Non-Toxic | Non-Toxic
Cn1cc(CCCCc2ccc(O)c(O)c2)c2ccccc21 | Non-Toxic | Non-Toxic
Oc1ccc(CCCCc2ccccc2)cc1O | Non-Toxic | Non-Toxic
Nc1ccc(CCCCc2ccc(O)c(O)c2)cc1 | Non-Toxic | Non-Toxic
CC(C)(C)c1ccc(CCCCc2ccc(O)c(O)c2)cc1 | Non-Toxic | Non-Toxic
Oc1ccc(CCCCc2cccc3ccccc23)cc1O | Non-Toxic | Non-Toxic
Oc1ccc(CCCC(c2ccccc2)c2ccccc2)cc1O | Non-Toxic | Non-Toxic
CC(C)(C)c1ccc(C(=O)NCCc2ccc(O)c(O)c2)cc1 | Non-Toxic | Non-Toxic
Oc1ccc(CCCCc2ccncc2)cc1O | Non-Toxic | Non-Toxic
CC(C)c1ccc(CCCCc2ccc(O)c(O)c2)cc1 | Non-Toxic | Non-Toxic
